Measured values taken from ChEMBL document CHEMBL4024799, “Synthesis and Biological Characterization of Aryl Uracil Inhibitors of Hepatitis C Virus NS5B Polymerase: Discovery of ABT-072, a trans-Stilbene Analog with Good Oral Bioavailability” (J Med Chem, 2018).
Active and inactive are the calls of the source. No cut-off for these calls is given here.

Assays:
[1] = Half life in dog at 2.5 mg/kg, po; assay type: ADME, organism-based, Canis lupus familiaris; settings: in vivo
Hepatitis C virus [2] = assay: Antiviral activity against HCV genotype 1a H77 infected in human HuH7 cells harboring HCV subgenomic bicistronic replicon after 3 days in presence of 40% human plasma by luciferase reporter gene assay; assay type: functional, cell-based, Hepacivirus hominis; settings: genotype 1a H77, Huh-7, 72 h
Procedure, shortened: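 Subgenomic genotype 1a (H77) or 1b (Con1) replicons carrying firefly luciferase, transfected into Huh-7 cells. Replication inhibition was read as luciferase level in cell lysate on a luminometer and reported as EC50. Runs were done without human plasma or with 40% human plasma added, to assess inhibitor–protein binding.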

[3] = Ratio of drug level in Sprague-Dawley rat liver to plasma at 5 mg/kg, po after 12 hrs; assay type: ADME, organism-based
Procedure, shortened: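 Male/female not given; Sprague-Dawley rats, n = 3 per experiment, single 5 mg/kg oral dose given as a solution in DMSO:PEG400 (1:9, v/v). Drug concentrations measured in liver tissue and plasma at 12 h and 24 h post-dose; value reported as the liver-to-plasma concentration ratio.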

[4] = Oral bioavailability in dog at 30 mg/kg; assay type: ADME, organism-based, Canis lupus familiaris; settings: in vivo
Hepatitis C virus [5] = assay: Antiviral activity against HCV genotype 1 infected in human assessed as decrease in viral RNA load at 160 mg administered once daily for 2 days; assay type: functional, Hepacivirus hominis
Procedure, shortened: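 HCV GT1-infected patients (N=4) given 160 mg once daily for 2 days; read-out was least squares mean maximum decrease from baseline in HCV RNA (log10 IU/mL).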

[6] = tested on: Hepatitis C virus (isolate H77); assay: Inhibition of HCV genotype 1a H77 NS5B RNA dependent RNA polymerase C316H mutant assessed as reduction in [3H]UTP incorporation in to RNA preincubated for 15 mins followed by [3H]UTP addition measured after 3 hrs by microbeta scintillation counting method
Procedure, shortened: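 Standard NS5B polymerase inhibition assay using genotype 1a (H77) or 1b (BK) enzyme. RNA product formation was measured as ³H-UTP incorporated into RNA, read by scintillation counting. IC50 was calculated with a standard IC50 equation.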

[7] = Tmax in human at 80 mg administered as single dose; assay type: ADME; settings: in vivo
Canis familiaris = assay: AUC in dog at 30 mg/kg, po; assay type: ADME, organism-based, Canis lupus familiaris; settings: in vivo
[8] = Half life in Sprague-Dawley rat at 5 mg/kg, po; assay type: ADME, organism-based; settings: in vivo
Procedure, shortened: (§1)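 Sprague-Dawley rats, n = 3 per experiment; solution in DMSO:PEG400 (1:9, v/v) given IV or oral; 5 mg/kg for both routes, and 30 mg/kg oral; plasma t1/2, Vss, clearance, Cmax, AUC and F% determined.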

[9] = Cmax in human at 160 mg administered as single dose; assay type: ADME; parameters: dose 160 mg; settings: in vivo
Procedure, shortened: (§2)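 Single oral doses of 80, 160 or 320 mg in healthy subjects; plasma concentration-time profiles reported as mean (+SD); Cmax and terminal phase half-life derived.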

[10] = Drug level in dog liver at 2.5 mg/kg, po after 24 hrs; assay type: ADME, organism-based, Canis lupus familiaris; settings: read-out: Drug uptake
Procedure, shortened: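 Dogs given oral doses; liver tissue and plasma drug levels measured at 12 and 24 h; liver:plasma ratio calculated.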

[11] = Inhibition of HCV genotype 3a NS5B RNA dependent RNA polymerase assessed as reduction in [3H]UTP incorporation in to RNA preincubated for 15 mins followed by [3H]UTP addition measured after 3 hrs by microbeta scintillation counting method; parameters: species or system Hepatitis C virus subtype 3a
[12] = AUC (infinity) in human at 320 mg administered as single dose; assay type: ADME; parameters: dose 320 mg, time infinity; settings: in vivo; procedure, shortened: as §2
[13] = Cmax in Sprague-Dawley rat at 30 mg/kg, po; assay type: ADME, organism-based; parameters: dose 30 mg/kg, route oral; settings: in vivo; procedure, shortened: as §1
[14] = Volume of distribution at steady state in dog at 2.5 mg/kg, iv; assay type: ADME, organism-based, Canis lupus familiaris; settings: in vivo, read-out: Vdss
Rattus norvegicus = assay: AUC in Sprague-Dawley rat at 5 mg/kg, iv; assay type: ADME, organism-based; settings: in vivo; procedure, shortened: as §1
Hepatitis C virus [15] = assay: Antiviral activity against HCV genotype 1 infected in human assessed as sustained virologic response at 400 mg administered once daily in combination with ABT-450/r and ribavirin; assay type: functional, Hepacivirus hominis
Procedure, shortened: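 GT1-infected adults given 400 mg once daily together with ABT-450/ritonavir and ribavirin; sustained virologic response assessed 24 weeks after treatment.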

[16] = Cmax in human at 80 mg administered as single dose; assay type: ADME; parameters: dose 80 mg; settings: in vivo; procedure, shortened: as §2
[17] = Half life in dog at 2.5 mg/kg, iv; assay type: ADME, organism-based, Canis lupus familiaris; settings: in vivo
[18] = Oral bioavailability in Sprague-Dawley rat at 5 mg/kg; assay type: ADME, organism-based; settings: in vivo; procedure, shortened: as §1

What does the source list for `COc1c(/C=C/c2ccc(NS(C)(=O)=O)cc2)cc(-n2ccc(=O)[nH]c2=O)cc1C(C)(C)C` [ABT-072]?
half-life [1]: 5.4 h; EC50 (Hepatitis C virus [2]): 0.019 µM; Kp at 12 h [3]: 71; bioavailability [4]: 61%; Activity (Hepatitis C virus [5]): 1.18 log10IU/ml; inhibition [6]: inactive; Tmax [7]: 5.1 h; AUC (Canis familiaris): 124 µg·h/mL; half-life [8]: 3.1 h; Cmax [9]: 0.303 µg/mL; concentration at 24 h [10]: > 1000 ng/g; IC50 [11]: 3 µM; AUC(0-inf) [12]: 7.2 µg·h/mL; Cmax [13]: 2 µg/mL; Vd [14]: 1.5 L/kg; AUC (Rattus norvegicus): 5.73 µg·h/mL; Activity (Hepatitis C virus [15]): 91%; Cmax [16]: 0.18 µg/mL; half-life [17]: 5.5 h; bioavailability [18]: 44%
